Where a name gives a salt, the structure may show the parent alone. Activity calls are given as the source filed them. The rule behind the calls is not given here.
Legend:
[1] = Displacement of [3H]-BTX-B from neuronal voltage-gated sodium channel in rat cerebral cortex synaptoneurosomes; format: tissue-based
Procedure, shortened: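 Rat forebrain membranes incubated with [3H]-batrachotoxin (30–60 Ci/mmol) in 50 mM HEPES pH 7.4 with 130 mM choline chloride, 37 °C, 60 min. Stopped by rapid vacuum filtration onto glass fiber filters, and filter radioactivity compared with control. Percent inhibition at 5–7 concentrations spanning the IC50, each in triplicate. IC50 by Probit analysis of the concentration versus percent binding curve. Aconitine 1 μM as positive control.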

[2] = Lipophilicity, log P of the compound; format: physicochemical; details: octanol/water
Procedure, shortened: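 logP calculated with a chemical properties tool, not measured.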

Rattus norvegicus = species on record: Rattus norvegicus; test: Displacement of [3H]-BTX-B from neuronal voltage-gated sodium channel in rat cerebral cortex synaptoneurosomes at 40 uM; format: tissue-based
Procedure, shortened: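 Single-concentration screen at 40 μM. Rat forebrain membranes with [3H]-batrachotoxin (30–60 Ci/mmol) in 50 mM HEPES pH 7.4 containing 130 mM choline chloride, 37 °C for 60 min. Rapid vacuum filtration onto glass fiber filters, and trapped radioactivity compared with control values to give percent displacement. Aconitine 1 μM as positive control.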

[3] = molecular target: Sodium channel protein type 2 subunit alpha (Homo sapiens) (UniProt Q99250); test: Inhibition of human Nav1.2 channel expressed in HEK293 cells assessed as blocked of sodium current elicited at +10 mV for 12 mins from holding potential -100 mV at 100 uM by patch clamp method; format: cell-based; design: scale not given: the % may be the effect or the level left; details: in the assay text read “12 ms” for “12 mins”
Chain of Sodium channel protein type 2 subunit alpha (Homo sapiens) (Q99250 whole entry, looked up): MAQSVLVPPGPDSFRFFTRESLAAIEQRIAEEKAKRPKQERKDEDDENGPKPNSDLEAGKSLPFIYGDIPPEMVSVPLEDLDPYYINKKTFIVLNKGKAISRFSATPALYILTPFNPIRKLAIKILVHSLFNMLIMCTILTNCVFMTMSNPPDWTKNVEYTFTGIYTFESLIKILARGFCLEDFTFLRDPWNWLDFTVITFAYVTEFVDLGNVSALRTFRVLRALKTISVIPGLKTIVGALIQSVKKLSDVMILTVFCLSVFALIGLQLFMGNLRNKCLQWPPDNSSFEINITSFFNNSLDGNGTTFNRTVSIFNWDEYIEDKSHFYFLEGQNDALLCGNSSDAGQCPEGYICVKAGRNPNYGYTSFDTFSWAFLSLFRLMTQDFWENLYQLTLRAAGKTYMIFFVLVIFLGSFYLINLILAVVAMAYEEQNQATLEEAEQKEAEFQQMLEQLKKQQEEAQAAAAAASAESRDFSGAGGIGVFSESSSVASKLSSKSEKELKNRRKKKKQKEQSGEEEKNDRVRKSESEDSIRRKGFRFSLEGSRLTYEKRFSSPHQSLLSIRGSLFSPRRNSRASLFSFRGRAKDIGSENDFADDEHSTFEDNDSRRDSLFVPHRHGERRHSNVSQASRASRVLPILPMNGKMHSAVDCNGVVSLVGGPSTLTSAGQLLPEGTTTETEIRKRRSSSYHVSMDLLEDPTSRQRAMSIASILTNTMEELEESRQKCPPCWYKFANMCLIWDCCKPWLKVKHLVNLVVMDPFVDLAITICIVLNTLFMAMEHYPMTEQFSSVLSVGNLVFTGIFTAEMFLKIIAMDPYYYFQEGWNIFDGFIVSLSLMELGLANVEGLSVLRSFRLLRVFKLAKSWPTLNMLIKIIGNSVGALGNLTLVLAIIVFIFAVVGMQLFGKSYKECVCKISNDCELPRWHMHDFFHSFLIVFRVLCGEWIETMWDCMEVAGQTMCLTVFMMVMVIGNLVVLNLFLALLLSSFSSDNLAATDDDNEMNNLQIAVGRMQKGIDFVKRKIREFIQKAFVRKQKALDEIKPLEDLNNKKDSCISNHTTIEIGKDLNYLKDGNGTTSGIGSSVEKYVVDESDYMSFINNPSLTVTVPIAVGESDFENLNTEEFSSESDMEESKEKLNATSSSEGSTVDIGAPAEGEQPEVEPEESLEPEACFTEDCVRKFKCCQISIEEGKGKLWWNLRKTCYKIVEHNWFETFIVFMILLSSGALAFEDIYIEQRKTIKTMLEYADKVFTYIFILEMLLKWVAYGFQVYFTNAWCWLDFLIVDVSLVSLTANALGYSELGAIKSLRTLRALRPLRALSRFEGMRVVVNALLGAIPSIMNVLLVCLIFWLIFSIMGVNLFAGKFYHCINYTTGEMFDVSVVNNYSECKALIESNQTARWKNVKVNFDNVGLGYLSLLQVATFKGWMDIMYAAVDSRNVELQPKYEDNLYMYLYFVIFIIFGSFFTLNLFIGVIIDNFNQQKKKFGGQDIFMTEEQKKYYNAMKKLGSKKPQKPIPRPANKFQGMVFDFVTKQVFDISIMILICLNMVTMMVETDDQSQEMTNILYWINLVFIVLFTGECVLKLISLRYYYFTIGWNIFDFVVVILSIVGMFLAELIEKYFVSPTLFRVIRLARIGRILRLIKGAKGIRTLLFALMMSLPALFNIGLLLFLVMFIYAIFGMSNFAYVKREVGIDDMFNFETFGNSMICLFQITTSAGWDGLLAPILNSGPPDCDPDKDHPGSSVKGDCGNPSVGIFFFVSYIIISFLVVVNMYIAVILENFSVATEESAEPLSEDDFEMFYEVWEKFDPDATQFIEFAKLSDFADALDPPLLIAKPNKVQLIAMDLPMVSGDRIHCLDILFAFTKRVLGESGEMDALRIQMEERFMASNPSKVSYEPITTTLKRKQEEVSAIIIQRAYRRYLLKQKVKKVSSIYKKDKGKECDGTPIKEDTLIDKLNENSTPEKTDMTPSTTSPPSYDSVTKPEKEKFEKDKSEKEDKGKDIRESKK
Procedure, shortened: (§1)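 Whole-cell patch clamp on HEK293 cells stably expressing human Nav1.2, grown in DMEM/F12 with 10% FBS, penicillin/streptomycin and G418 at 37 °C, 5% CO2. Step to +10 mV for 12 ms from −100 mV holding. Pipette contains CsCl/BAPTA (pH 7.4); bath contains 130 mM NaCl (pH 7.4). DMSO at most 0.3%, 20–22 °C, ≥75% series-resistance compensation. Compound at 100 μM, followed by washout; n = 4.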

[4] = molecular target: Sodium channel protein type 2 subunit alpha (Homo sapiens) (UniProt Q99250); test: Inhibition of human Nav1.2 channel expressed in HEK293 cells assessed as blocked of sodium current elicited at +10 mV for 12 mins from holding potential -100 mV at 100 uM measured after washout by patch clamp method; format: cell-based; details: in the assay text read “12 ms” for “12 mins”; procedure, shortened: as §1

Compound	IC50 [1]	logP [2]	also measured
CCCCC1(c2cccc(C)c2)NC(=O)NC1=O (stereo unspecified)	58 µM	–	–
CC1CCCCN1CCCOC(=O)c1ccccc1 (stereo unspecified) [PIPEROCAINE]	12.9 µM	3.01	–
CCN(CC)CC(=O)Nc1c(C)cc(C(O)(C(N)=O)c2ccccc2)cc1C (stereo unspecified)	–	–	Activity (Rattus norvegicus): 16%
CCCOc1cc(N)ccc1C(=O)OCCN(CC)CC [PROPOXYCAINE HYDROCHLORIDE]	24 µM	2.42	–
COC(=O)[C@H]1[C@@H](OC(=O)c2ccccc2)C[C@@H]2CC[C@H]1N2C [COCAINE]	49 µM	1.82	–
CCN(CC)CC(=O)Nc1ccc(C2(c3ccccc3)NC(=O)NC2=O)cc1 (stereo unspecified)	–	–	Activity (Rattus norvegicus): 50%
CCOC(=O)c1ccc(N)cc1 [BENZOCAINE]	910 µM	1.39	–
CCCCC1(c2ccccc2C)NC(=O)NC1=O (stereo unspecified)	225 µM	–	–
O=C1C(c2ccccc2)N2CCCCN1C2=O (stereo unspecified)	700 µM	2.01	–
CCCCCCCCCC(O)(C(N)=O)c1cc(C)c(NC(=O)CN(CC)CC)c(C)c1 (stereo unspecified)	–	–	Activity (Rattus norvegicus): 63%
CCCN(CC)C(CC)C(=O)Nc1c(C)cccc1C (stereo unspecified) [ETIDOCAINE]	–	3.87	–
O=C1NC(=O)C2(CCCc3ccccc32)N1 (stereo unspecified)	851 µM	–	–
CCCCCCCCCC1(c2cc(C)c(NC(=O)CN(CC)CC)c(C)c2)NC(=O)NC1=O (stereo unspecified)	–	–	Activity (Rattus norvegicus): 69%
CC12C(=O)NC(=O)N1CCc1ccccc12 (stereo unspecified)	250 µM	–	–
CCCNC(C)C(=O)Nc1ccccc1C (stereo unspecified) [PRILOCAINE]	53.7 µM	2.18	–
CCCCCCCCC1(c2ccccc2)NC(=O)NC1=O (stereo unspecified)	5 µM	4.96	–
CCN(CC)CC(=O)Nc1ccc(C(O)(C(N)=O)c2ccccc2)cc1 (stereo unspecified)	–	–	Activity (Rattus norvegicus): 4%
CCCCCC1(c2ccccc2)NC(=O)N(C)C1=O (stereo unspecified)	39 µM	2.96	–
CCCCCCC1(c2ccccc2)NC(=O)NC1=O (stereo unspecified)	13 µM	–	–
O=C1NC(=O)C2(CCc3ccccc32)N1 (stereo unspecified)	2110 µM	–	–
CCCCCCCC(O)(C(N)=O)c1cc(C)c(NC(=O)CN(CC)CC)c(C)c1 (stereo unspecified)	–	–	Activity (Rattus norvegicus): 83%; Activity [3]: 67.7%; Activity [4]: inactive

Compound	IC50 [1]	logP [2]	also measured
CCCCNc1ccc(C(=O)OCCN(C)C)cc1 [TETRACAINE]	–	3.27	–
CCN(CC)CC(=O)Nc1c(C)cc(C2(c3ccccc3)NC(=O)NC2=O)cc1C (stereo unspecified)	–	–	Activity (Rattus norvegicus): 49%
CC(CNC1CCCCC1)OC(=O)c1ccccc1 (stereo unspecified) [HEXYLCAINE]	7.1 µM	3.34	–
CCCCCCC1(c2cc(C)c(NC(=O)CN(CC)CC)c(C)c2)NC(=O)NC1=O (stereo unspecified)	–	–	Activity (Rattus norvegicus): 68%
CCN1C(=O)NC(=O)C1(C)c1ccccc1 (stereo unspecified)	720 µM	–	–
CCCCCCCC1(c2ccccc2)NC(=O)NC1=O (stereo unspecified)	5 µM	–	–
CCCCCCCC1(c2cc(C)c(NC(=O)CN(CC)CC)c(C)c2)NC(=O)NC1=O (stereo unspecified)	–	–	Activity (Rattus norvegicus): 71%
O=C1NC(=O)C2(CCCCCc3ccccc32)N1 (stereo unspecified)	251 µM	–	–
CCCCC1(c2ccc(C)cc2)NC(=O)NC1=O (stereo unspecified)	95 µM	–	–
O=C1NC(=O)C(c2ccccc2)(c2ccccc2)N1 [PHENYTOIN]	40 µM	–	–
CCCCCCCC(O)(C(N)=O)c1ccccc1 (stereo unspecified)	9 µM	–	–
O=C1C(c2ccccc2)N2CCCCCN1C2=O (stereo unspecified)	427 µM	2.51	–
CCCOc1ccc(C(=O)OCCN(CC)CC)cc1N [PROPARACAINE]	2 µM	2.42	–
CCN(CC)CCOC(=O)c1ccc(N)cc1 [PROCAINE]	110 µM	2.53	–
O=C1NC(=O)C2(CCCCc3ccccc32)N1 (stereo unspecified)	251 µM	–	–
CCCCOc1cc(C(=O)NCCN(CC)CC)c2ccccc2n1 [DIBUCAINE]	–	3.77	–
O=C1NC(=O)C(c2ccccc2)(C2CCCCC2)N1 (stereo unspecified)	58 µM	–	–
CCOc1ccc(C(=O)OCCN(CC)CC)cc1 [PARETHOXYCAINE]	24 µM	2.74	–
CCCCC1(c2ccccc2)NC(=O)NC1=O (stereo unspecified)	103 µM	–	–
CCCC1(c2ccccc2)NC(=O)NC1=O (stereo unspecified)	162 µM	–	–
